Test results published in ChEMBL document CHEMBL1255279, “Selection for high-level telithromycin resistance in Staphylococcus aureus yields mutants resulting from an rplB-to-rplV gene conversion-like event” (2008).
≈ marks a conversion by molar mass, not a printed value.

Experiments:
Staphylococcus aureus [1] = assay: Antibacterial activity against Telithromycin resistant Staphylococcus aureus RN4220 carrying rplD and rplV genes; format: functional
Outline: (§1)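 MICs determined in Luria-Bertani medium at 37°C. Resistant mutants of S. aureus RN4220 came from spreading 0.3 ml of an overnight brain heart infusion broth culture onto Luria-Bertani plates containing 1 μg/ml telithromycin. These plates were incubated at 37°C for 1 week.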

Staphylococcus aureus [2] = assay: Antibacterial activity against Telithromycin resistant Staphylococcus aureus isolate KT04 carrying duplication in the carboxy-terminal region of L22 ribosomal protein; format: functional; outline: as §1
Staphylococcus aureus [3] = assay: Antibacterial activity against Telithromycin resistant Staphylococcus aureus isolate KT05 carrying rplD and rplV mutant genes; format: functional; outline: as §1
Staphylococcus aureus [4] = assay: Antibacterial activity against Telithromycin resistant Staphylococcus aureus isolate KT06 carrying duplication in the carboxy-terminal region of L22 ribosomal protein; format: functional; outline: as §1
Staphylococcus aureus [5] = assay: Antibacterial activity against Telithromycin resistant Staphylococcus aureus isolate KT09 carrying rplD and rplV mutant genes; format: functional; outline: as §1
Staphylococcus aureus [6] = assay: Antibacterial activity against Telithromycin resistant Staphylococcus aureus isolate KT10 carrying rplD and rplV mutant genes; format: functional; outline: as §1
Staphylococcus aureus [7] = assay: Antibacterial activity against Telithromycin resistant Staphylococcus aureus isolate KT11 carrying rplD and rplV mutant genes; format: functional; outline: as §1
Staphylococcus aureus [8] = assay: Antibacterial activity against Telithromycin resistant Staphylococcus aureus isolate KT01 carrying rplB-derived insertion of L22 ribosomal protein
Staphylococcus aureus [9] = assay: Antibacterial activity against Telithromycin resistant Staphylococcus aureus isolate KT02 carrying rplB-derived insertion of L22 ribosomal protein

Row | Structure (SMILES) | MIC (Staphylococcus aureus [1]) [µg/mL] | MIC (Staphylococcus aureus [2]) [µg/mL] | MIC (Staphylococcus aureus [3]) [µg/mL] | MIC (Staphylococcus aureus [4]) [µg/mL] | MIC (Staphylococcus aureus [5]) [µg/mL] | MIC (Staphylococcus aureus [6]) [µg/mL] | MIC (Staphylococcus aureus [7]) [µg/mL] | MIC (Staphylococcus aureus [8]) [µg/mL] | MIC (Staphylococcus aureus [9]) [µg/mL]
1 | CC[C@H]1OC(=O)[C@H](C)C(=O)[C@H](C)[C@@H](O[C@@H]2O[C@H](C)C[C@H](N(C)C)[C@H]2O)[C@](C)(OC)C[C@@H](C)C(=O)[C@H](C)[C@H]2N(CCCCn3cnc(-c4cccnc4)c3)C(=O)O[C@]12C [TELITHROMYCIN] | 0.03 (≈ 0.0369 µM) | 16 (≈ 19.7 µM) | 16 (≈ 19.7 µM) | 4 (≈ 4.93 µM) | 2 (≈ 2.46 µM) | 4 (≈ 4.93 µM) | 8 (≈ 9.85 µM) | 16 (≈ 19.7 µM) | 8 (≈ 9.85 µM)
2 | CC[C@H]1OC(=O)[C@H](C)[C@@H](O[C@H]2C[C@@](C)(OC)[C@@H](O)[C@H](C)O2)[C@H](C)[C@@H](O[C@@H]2O[C@H](C)C[C@H](N(C)C)[C@H]2O)[C@](C)(O)C[C@@H](C)C(=O)[C@H](C)[C@@H](O)[C@]1(C)O [ERYTHROMYCIN] | 0.12 (≈ 0.164 µM) | 32 (≈ 43.6 µM) | 32 (≈ 43.6 µM) | 16 (≈ 21.8 µM) | 8 (≈ 10.9 µM) | 4 (≈ 5.45 µM) | 16 (≈ 21.8 µM) | 32 (≈ 43.6 µM) | 32 (≈ 43.6 µM)
